Most compounds without a hit are left out; they make up all but 1.9% or so of the library.
CHRM4 agonist: human M4 muscarinic receptor agonists, primary screen, CHO-K1 cells, Fluo-8 calcium fluorescence; Muscarinic acetylcholine receptor M4 (Homo sapiens), P08173; CHO-K1 hM4/Gqi5; vehicle 0%, full acetylcholine response 100%; activation, % at 3 µM; 360,000 compounds, 0.14% hits; AID 624127, 2012;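 active = activation above the run mean over all test wells plus 3 SD, cut at about 32% in these data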;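 also: peak over basal fluorescence ratio per well then scaled between controls; 0% = DMSO wells and 100% = acetylcholine at EC100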
Target sequence (P08173 whole entry, looked up): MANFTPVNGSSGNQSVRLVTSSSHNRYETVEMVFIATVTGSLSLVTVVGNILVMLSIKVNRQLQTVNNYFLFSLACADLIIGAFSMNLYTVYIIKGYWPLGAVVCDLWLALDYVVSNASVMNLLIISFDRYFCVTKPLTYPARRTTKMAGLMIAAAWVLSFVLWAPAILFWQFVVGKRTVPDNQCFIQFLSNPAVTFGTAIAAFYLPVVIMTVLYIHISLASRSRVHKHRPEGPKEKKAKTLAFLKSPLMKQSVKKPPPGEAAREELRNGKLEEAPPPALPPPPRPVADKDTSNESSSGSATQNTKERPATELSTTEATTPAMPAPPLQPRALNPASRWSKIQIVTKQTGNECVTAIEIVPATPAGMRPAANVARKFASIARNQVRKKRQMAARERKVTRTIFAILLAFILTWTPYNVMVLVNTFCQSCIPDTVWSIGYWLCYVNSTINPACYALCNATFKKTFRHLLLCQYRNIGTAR
CHRM4 PAM: human M4 muscarinic receptor positive allosteric modulators, primary screen, CHO-K1 cells, Fluo-8 calcium fluorescence | CHO-K1 hM4/Gqi5, ACh EC20; 0% = ACh EC20, 100% = maximal ACh | AID 624126, 2012 | 360,000 compounds, 0.4% hits | activation, % at 3 µM | Muscarinic acetylcholine receptor M4 (Homo sapiens), P08173;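 active = activation above its plate's cutoff, the mean activation of sample wells plus 3 SD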
M4 antag: human M4 muscarinic receptor antagonists, primary screen, CHO cells, Fluo-8 calcium fluorescence. AID 624125, 2012. Muscarinic acetylcholine receptor M4 (Homo sapiens), P08173. 360,000 compounds, 0.73% hits. CHO-hM4 cells, ACh EC80. inhibition, % at 3 µM;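 active = inhibition above its plate's cutoff, the mean inhibition of sample wells plus 3 SD, cut at about 27% in these data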;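 also: 0% = acetylcholine EC80 with DMSO and 100% = DMSO without agonist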
CHRM5 agonist: human M5 muscarinic receptor agonists, primary screen, CHO-K1 cells, Fluo-8 calcium fluorescence. CHO-K1 hM5 cells; 0% DMSO wells, 100% maximal acetylcholine response. activation, % at 3 µM. 360,000 compounds, 0.19% hits;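 active = activation above the run's mean over test compounds plus 3 SD, cut at about 23% in these data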;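 also: signal is peak over basal fluorescence ratio across the kinetic read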
CHRM5 PAM: human M5 muscarinic receptor positive allosteric modulators, primary screen, CHO-K1 cells, Fluo-8 calcium fluorescence; Muscarinic acetylcholine receptor M5 (Homo sapiens), P08912; CHO-K1 hM5, ACh EC20 PAM; 0% = ACh EC20, 100% = ACh EC100; activation, % at 3 µM; 360,000 compounds, 0.3% hits; AID 624038, 2012;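 active = activation above the run cutoff, the mean activation of all test compounds plus 3 SD, cut at about 18% in these data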
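Assay system – human M5 receptor in CHO-K1 cells · Read-out – % activation, ACh-normalized · Technique – Fluo-8 calcium fluorescence · Dosing – single-point, 3 µM nominal · Incubation – Fluo-8 loading 80 min at 37 °C plus 30 min room temperature · Repeats – singlicate, one well per test compound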
CHRM5 antagonist: human M5 muscarinic receptor antagonists, primary screen, CHO cells, Fluo-8 calcium fluorescence; CHO-hM5 cells, ACh EC80; 360,000 compounds, 0.59% hits; inhibition, % at 3 µM; Muscarinic acetylcholine receptor M5 (Homo sapiens), P08912;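 active = inhibition above a per-plate cutoff, the mean of that plate's test compounds plus 3 SD, cut at about 27% in these data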;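 also: 0% = acetylcholine EC80 with DMSO and 100% = DMSO without agonist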
Numbers without * were called inactive.

SMILES	CHRM4 agonist	CHRM4 PAM	M4 antag	CHRM5 agonist	CHRM5 PAM	CHRM5 antagonist
O=C(CN1CCN(S(=O)(=O)c2ccc(Br)s2)CC1)NCC1CCCCC1	2	0	-13	-1	2	-9
COc1ccc(CN(C)CCCn2cnc3c(OC)ncnc32)cc1OC	0	8	-6	0	2	4
CC(=O)c1ccc(OCc2nnn(CC(=O)NS(=O)(=O)c3ccc(C)cc3)c2-c2ccccc2)cc1	0	5	-7	2	3	-4
COC(=O)CCCCC(=O)OC	2	6	3	1	-5	6
O=C1c2ccccc2C(c2nnnn2-c2ccc3c(c2)OCCO3)N1Cc1cccc(F)c1 (stereo unspecified)	2	-1	2	4	-3	2
O=C1c2ccccc2C(Nc2cccnc2)N1Cc1ccccc1Cl (stereo unspecified)	12	-11	4	-2	-9	7
Cc1cc(C)n(-c2nnc(C)n2/N=C/c2ccccc2OCc2ccccc2Cl)n1	-1	4	2	-2	0	8
COC(=O)/C(=C\C(=O)c1ccccc1)Nc1ccc(OC)cc1	1	0	-1	3	27*	30*
COc1ccc(C(=O)c2ccc(Br)cc2)cc1	-1	6	-6	-1	0	-7
CCOC(=O)C1=C[C@@H](c2ccccc2)N(S(=O)(=O)c2ccc(C)cc2)[C@H]1c1ccc(OC)cc1	0	-9	-5	1	-5	1
CN1CCS/C1=C/C=C1\SC(=S)N(CC(=O)O)C1=O	15	-9	9	31*	-7	5
CCCCNC(=O)c1cc(-c2ccccc2)sc1N	2	18	-8	7	21*	-15
Cn1c(N)c(C(=O)COC(=O)Cc2ccsc2)c(=O)n(C)c1=O	3	22*	3	0	7	-4
COc1ccc(NC(=O)C(=O)NCCC2CCCCN2S(=O)(=O)c2ccc(F)cc2)cc1 (stereo unspecified)	3	-2	-6	-2	-4	3
O=C(Nc1c(C(=O)C2CC2)oc2ccccc12)c1ccc(Cl)cc1	2	26*	1	0	10	-5
O=C(Nc1ccc(F)c(Cl)c1)Nc1csc2ccccc12	20	-11	18	7	-26	34*
COc1ccc(OCc2nn3c(-c4ccco4)nnc3s2)cc1	4	-1	-10	3	-6	-2
COC(=O)c1cc(C(=O)OCC(=O)c2ccc[nH]2)cc([N+](=O)[O-])c1	0	0	4	-2	0	7
CCOc1ccc(NS(=O)(=O)c2ccc(C(=O)N(C)CC(=O)Nc3ccccc3Br)cc2)cc1	12	-2	-1	8	-5	8
CC1Cc2nc(SCC(=O)NCC3CCCO3)n(-c3ccc(F)cc3)c(=O)c2S1 (stereo unspecified)	0	5	2	-2	7	-9
O=C(Nc1cccc(-c2ccc(F)cc2)c1)C1CCCN(C(=O)c2cscn2)C1 (stereo unspecified)	3	-3	-10	0	-2	3
OC[C@@H]1CN(Cc2ccc(-c3ccccc3)cc2)C[C@H](n2cnc3c(NC4CCC4)ncnc32)O1	17	-10	28*	5	-14	29*
O=C1C(SCCO)=C(SCCO)C(=O)c2ccccc21	13	-12	61*	17	-2	38*
COCCN(C(=O)COC(=O)CCC1CCCCC1)c1c(N)n(Cc2ccccc2)c(=O)[nH]c1=O	0	-6	6	0	-6	16
O=C(CCN1C(=O)C2CC=CCC2C1=O)Nc1cccc(Cl)c1 (stereo unspecified)	1	-4	5	-1	-2	-1
SMILES	CHRM4 agonist	CHRM4 PAM	M4 antag	CHRM5 agonist	CHRM5 PAM	CHRM5 antagonist
CCOC(=O)COc1ccc(S(=O)(=O)N2CCN(c3ccccc3F)CC2)cc1	2	-6	1	4	-5	6
COc1cc(/C=C2/SC(=S)N(c3c(C)n(C)n(-c4ccccc4)c3=O)C2=O)ccc1O	9	-6	8	29*	-16	18
Cn1cc(S(=O)(=O)N2CCc3ccccc32)cc1C(=O)NC(C)(C)C	24	-12	37*	10	-22	41*
Cc1cc(C(=O)COC(=O)C23CC4CC(CC(O)(C4)C2)C3)c(C)n1C	2	6	-5	0	-4	10
CCOc1cc(-c2nc3ccccn3c2NCC2CCCO2)ccc1O (stereo unspecified)	22	-25	30*	5	-17	24
CCOC(=O)N1CCC(NC2CCCCCCC2)CC1	1	-26	47*	-8	-4	5
O=C(CCl)Nc1ccccc1C(=O)c1ccccc1	0	20*	-6	-12	8	4
O=C(O)c1ccc(N/N=C/C=C/c2ccc([N+](=O)[O-])o2)cc1	74*	-21	20	36*	-10	28*
Cc1ccc(C(=O)C(C)OC(=O)Cc2c[nH]c3ccccc23)cc1 (stereo unspecified)	0	2	-3	-4	2	11
O=C(O)CCN1CC2([N+](=O)[O-])CC=C(OCCO)C([N+](=O)[O-])(C1)C2 (stereo unspecified)	0	0	0	-2	-4	8
CCn1ccc(C(=O)NC2=C(C#N)CCC2)n1	-1	-2	-2	1	21*	-1
CCNS(=O)(=O)c1ccc(CCC(=O)Nc2ccc(C(=O)OC)cc2)cc1	4	29*	-7	1	-2	3
C(=C\c1ccccc1)/CN1CCN(C(c2cccs2)c2nnnn2C2CCCC2)CC1 (stereo unspecified)	-1	-11	4	-8	-22	31*
Cc1nc(C)c(C(=O)N2CCCC(C(=O)c3ccc4ccccc4c3)C2)s1 (stereo unspecified)	9	-7	-5	1	-4	11
COc1c(Br)cc([N+](=O)[O-])c(OC)c1C(=O)NC(=O)Nc1nc(C)cc(C)n1	-1	-16	16	-10	5	4
O=C(NCc1cccnc1)Nc1cccc([N+](=O)[O-])c1	1	-1	-3	-5	-11	28*
